The campaign covered roughly 97,000 compounds. About 770 (0.79%) were called active.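 How the source made its calls: active means inhibition above the screen-wide mean plus 3 SD (cut at about 35% in these data); inactive means the rest.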 The list comes from a sample in which actives are over-represented; it also holds similar structures and randomly drawn compounds.
Target: Protein Rev (Human immunodeficiency virus type 1 group M subtype B (isolate WMJ22)) (UniProt P05866)
Assay: disruptors of Rev peptide-RRE RNA complex – biochemical, FRET, protein-RNA interaction, primary screen (AID 704);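 further: 0% = median DMSO wells and 100% = median Neomycin B control wells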
Conditions: Rev peptide-RRE RNA binding, at 8 µM, hits give high values
Summary of the method: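 Material: labelled RRE RNA duplex and labelled Rev peptide / Buffer or medium: HEPES pH 7.5 salt buffer with EDTA / Compound dosing: single point, 8 µM final nominal compound concentration / Benchmarks: DMSO low control, neomycin B high control / Timing: 5 min preincubation and 15 min binding, 25 °C / Technique: FRET fluorescence readout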

Protein Rev (Human immunodeficiency virus type 1 group M subtype B (isolate WMJ22)), sequence (P05866 whole entry, looked up): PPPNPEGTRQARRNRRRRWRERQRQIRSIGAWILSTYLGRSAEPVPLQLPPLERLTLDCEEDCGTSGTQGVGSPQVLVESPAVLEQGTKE

| SMILES | inhibition |
| --- | --- |
| O=c1c2ccccc2nc2n1C(CSc1ccc(Cl)cc1)CN2 (configuration not stated) | 6.92% (inactive) |
| CCCC(=O)n1nc(-c2ccccc2)nc1N | 0.74% (inactive) |
| Cc1nc(-c2ccccc2)sc1-c1nc(-c2ccccc2)ncc1S(=O)(=O)c1ccccc1 | 2.59% (inactive) |
| CCN1C(=O)C(CC(=O)Nc2cc(C)ccc2C)SC1=Nc1ccc(S(N)(=O)=O)cc1 (configuration not stated) | 9.41% (inactive) |
| COC(=O)C1=C(C)Nc2ncnn2C1c1ccco1 (configuration not stated) | 3.56% (inactive) |
| O=C(CC12CC3CC(CC(C3)C1)C2)Nc1ccc2c(c1)COC2=O | 11.5% (inactive) |
| Cc1ccc(S(=O)(=O)Nc2nc3ccccc3nc2N2CCc3ccccc3C2)cc1 | 6.67% (inactive) |
| COc1ccc(N(CC(=O)NC2CCCCC2)S(=O)(=O)c2c(C)[nH]c(=O)[nH]c2=O)cc1 | -2.97% (inactive) |
| Cc1cc(C)cc(OCC(=O)NNC(=O)c2cc3ccccc3oc2=O)c1 | 3.32% (inactive) |
| Cc1cccc(-c2nc3c(c(SCC(=O)N4CCOCC4)n2)CCCC3)c1 | 12.4% (inactive) |
| COc1cc(C(=O)NC(=S)NCc2ccco2)cc(OC)c1OC | -0.1% (inactive) |
| CC1=NN(Cc2ccccc2)C(=O)/C1=C/c1ccc(N(C)C)cc1 | 13.1% (inactive) |
| CCOC(=O)c1cc2n(c1C)-c1ccccc1C2=O | 7.43% (inactive) |
| CCOC(=O)c1[nH]c2ccccc2c1N=C(C)N(CC)CC | 65% (active) |
| Cc1cc(=O)oc(C)c1C(=O)Nc1cnc2ccccc2c1 | 53% (active) |
| Cc1[nH]n(-c2ccccc2)c(=O)c1CCOC(=O)c1ccc(C(F)(F)F)cc1 | 3.64% (inactive) |
| CN(c1ccccc1)c1ccc(/C=c2\s/c(=C(/C#N)C(=O)C(C)(C)C)n(Cc3ccco3)c2=O)cc1 | 117% [fluorescence artefact?] (active) |
| CN(C)CCCn1c(N)c(C#N)c2nc(C#N)c(C#N)nc21 | 44.4% (active) |
| CC(=O)c1cc(NC(=O)c2ccccc2)c(=O)oc1/C=C/N(C)C | 119% [fluorescence artefact?] (active) |
| O=C(Nc1sc2c(c1-c1nc3ccccc3[nH]1)CCCC2)C1CC1 | 12.5% (inactive) |
| COC(=O)c1sccc1-n1cccc1C(=O)C(=O)N1CCCCC1 | 4.4% (inactive) |
| CNC(=O)/C(=C\C=C\c1ccccc1)NC(=O)c1ccc([N+](=O)[O-])cc1 | 3.26% (inactive) |
| Clc1ccc(-c2cc(COc3ccccc3)no2)cc1Cl | 17.6% (inactive) |
| CCCCn1c(=S)[nH]c2cc(S(=O)(=O)N3CCCCC3)ccc21 | 1.26% (inactive) |

| SMILES | inhibition |
| --- | --- |
| O=C(c1cc2c(s1)CCC2)N1CCN(c2ccccc2)CC1 | -4.48% (inactive) |
| CCOCC(=O)Nc1sc2c(c1C(=O)OCC)CCCC2 | 10.1% (inactive) |
| O=C1COc2ccc(NC(=O)N3CCN(c4ccc(F)cc4)CC3)cc2N1 | 5.12% (inactive) |
| COc1ccc(-c2nn(C)c(=O)c3ccccc23)cc1NC(=O)COc1ccccc1 | 0.74% (inactive) |
| Cc1ccc(-n2c(C)cc(/C=C(\C#N)C(=O)NCC3CCCO3)c2C)cc1 (configuration not stated) | -6.05% (inactive) |
| CN1/C(=c2/s/c(=C3/C(=O)N(c4ccccc4)NC3=Nc3ccccc3)n(C)c2=O)C(C)(C)c2ccccc21 | 96.1% [fluorescence artefact?] (active) |
| COc1ccc(CNC(=O)C2CCC(CNc3c(N4CCOCC4)c(=O)c3=O)CC2)cc1 (configuration not stated) | -0.22% (inactive) |
| O=S(=O)(N1CCCCC1)N1CCNCC1 | 0.92% (inactive) |
| c1ccc(-c2csc(N3CCc4ccccc4C3)n2)cc1 | 3.58% (inactive) |
| CC(C)(C)n1nnnc1C(c1ccc(Cl)cc1)N1CCSCC1 (configuration not stated) | 3.16% (inactive) |
| COc1cc(C(=O)OC(C)C(=O)NCC2CCCCC2)cc(NC(=O)c2ccco2)c1OC (configuration not stated) | -0.95% (inactive) |
| COc1ccc(-n2nnnc2SCc2nc(N)nc(N3CCOCC3)n2)cc1 | 8.05% (inactive) |
| CC(C)OCCCNc1nc2c(c(=O)n(Cc3ccccc3F)c(=O)n2C)n1C | 8.58% (inactive) |
| C=C(Cl)COC(=O)C1C2C=CC(C2)C1C(=O)O (configuration not stated) | 3.94% (inactive) |
| COc1ccc(C2CC(c3ccc(C)cc3)Nc3nc(N)nn32)cc1 (configuration not stated) | 3.26% (inactive) |
| COc1cccc(/C=N/NC(=O)c2cccc([N+](=O)[O-])c2)c1OS(=O)(=O)c1ccc(C)cc1 | 11.5% (inactive) |
| CCCCN(CC)CCCNC(=O)CS(=O)(=O)Cc1nc(-c2cccc(OC)c2)oc1C | -1.81% (inactive) |
| CCc1nnc(NC(=O)c2nc3nccc(C)n3n2)s1 | 12.3% (inactive) |
| COC(=O)c1c(-c2cccs2)csc1NC(=O)CSc1ncnc2sc(C)c(C)c12 | 6.95% (inactive) |
| Cc1cccc(C)c1N1CCN(S(=O)(=O)N2CCOCC2)CC1 | 8.84% (inactive) |
| COc1ccc(CCNC(=S)NC(=O)/C=C/c2ccc(C)cc2)cc1OC | -2.76% (inactive) |
| O=C(NCc1cccnc1)c1cccnc1Sc1ccc(Cl)cc1 | 5.95% (inactive) |
| NC1=NC(=O)C2(COC(c3ccccc3Cl)OC2)S1 (configuration not stated) | 1.07% (inactive) |

Source: PubChem BioAssay AID704 (The Scripps Research Institute Molecular Screening Center, 2007)
